From ChEMBL document CHEMBL3774311, “Synthesis and in vitro antitumour activity of tiazofurin analogues with nitrogen functionalities at the C-2' position” (Eur J Med Chem, 2016)

Key:
K562 [1] = assay: Induction of specific apoptosis in human K562 cells after 72 hrs by annexin V-FITC/propidium iodide staining based flow cytometry; format: functional; set-up: concentration or dose not given beside the values
Procedure, shortened: (§1)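 K562 cells treated 24 or 72 h, double-stained with Annexin V-FITC/PI and analysed by flow cytometry to give percentages of live, apoptotic and necrotic cells; apoptotic and necrotic responses expressed as specific apoptosis or specific necrosis (%).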

K562 [2] = assay: Induction of apoptosis in human K562 cells assessed as Bax protein level after 72 hrs by Western blotting method (reference value: 32.81%); format: functional
K562 [3] = assay: Induction of apoptosis in human K562 cells assessed as caspase 3 level after 24 hrs by Western blotting method (reference value: 42.77%); format: functional
K562 [4] = assay: Induction of cell cycle arrest in human K562 cells assessed as accumulation at Sub-G1 phase after 72 hrs by propidium iodide staining-based flow cytometry (reference value: 3.04%); format: functional
Procedure, shortened: (§2)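 Exponentially growing K562 cells treated 24 or 72 h; cells stained with propidium iodide and cell-cycle distribution (sub-G1, G0/G1, S, G2/M, %) measured by flow cytometry; untreated cells as control.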

K562 [5] = assay: Induction of apoptosis in human K562 cells assessed as necrotic cells after 72 hrs by annexin V-FITC/propidium iodide staining based flow cytometry (reference value: 7.23%); format: functional; procedure, shortened: as §1
K562 [6] = assay: Induction of cell cycle arrest in human K562 cells assessed as accumulation at G2/M phase after 24 hrs by propidium iodide staining-based flow cytometry (reference value: 14.29%); format: functional; procedure, shortened: as §2
K562 [7] = assay: Induction of apoptosis in human K562 cells assessed as late apoptotic cells after 24 hrs by annexin V-FITC/propidium iodide staining based flow cytometry (reference value: 4.58%); format: functional; procedure, shortened: as §1
K562 [8] = assay: Induction of cell cycle arrest in human K562 cells assessed as accumulation at Sub-G1 phase after 24 hrs by propidium iodide staining-based flow cytometry (reference value: 1.05%); format: functional; procedure, shortened: as §2
K562 [9] = assay: Induction of specific necrosis in human K562 cells after 24 hrs by annexin V-FITC/propidium iodide staining based flow cytometry; format: functional; set-up: concentration or dose not given beside the values; procedure, shortened: as §1
K562 [10] = assay: Induction of apoptosis in human K562 cells assessed as necrotic cells after 24 hrs by annexin V-FITC/propidium iodide staining based flow cytometry (reference value: 1.50%); format: functional; procedure, shortened: as §1
K562 [11] = assay: Induction of cell cycle arrest in human K562 cells assessed as accumulation at S phase after 24 hrs by propidium iodide staining-based flow cytometry (reference value: 48.38%); format: functional; procedure, shortened: as §2
HT-29 = assay: Antiproliferative activity against human HT-29 cells after 72 hrs by MTT assay; format: functional, cell-based; conditions: HT-29, 72 h
Procedure, shortened: (§3)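 Human tumour lines and MRC-5 foetal lung fibroblasts (normal-cell comparator) exposed to compounds for 72 h; viability read by standard MTT assay. IC50 taken as concentration inhibiting growth by 50% versus untreated control; means of three independent experiments, coefficients of variation under 10%.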

HeLa = assay: Antiproliferative activity against human HeLa cells after 72 hrs by MTT assay; format: functional, cell-based; conditions: Homo sapiens, HeLa, 72 h; procedure, shortened: as §3
Raji = assay: Antiproliferative activity against human Raji cells after 72 hrs by MTT assay; format: functional, cell-based; conditions: Homo sapiens, Raji, 72 h; procedure, shortened: as §3
K562 [12] = assay: Induction of apoptosis in human K562 cells assessed as living cells after 24 hrs by annexin V-FITC/propidium iodide staining based flow cytometry (reference value: 85.85%); format: functional; procedure, shortened: as §1
MRC5 = assay: Cytotoxicity against human MRC5 cells after 72 hrs by MTT assay; format: cell-based; conditions: MRC5, 72 h; procedure, shortened: as §3
K562 [13] = assay: Induction of apoptosis in human K562 cells assessed as caspase 3 level after 72 hrs by Western blotting method (reference value: 17.05%); format: functional
MCF7 = assay: Antiproliferative activity against human MCF7 cells after 72 hrs by MTT assay; format: functional, cell-based; conditions: MCF7, 72 h; procedure, shortened: as §3
K562 [14] = assay: Induction of apoptosis in human K562 cells assessed as Bcl2 protein level after 24 hrs by Western blotting method (reference value: 22.81%); format: functional
K562 [15] = assay: Induction of cell cycle arrest in human K562 cells assessed as accumulation at G0/G1 phase after 72 hrs by propidium iodide staining-based flow cytometry (reference value: 45.92%); format: functional; procedure, shortened: as §2
K562 [16] = assay: Induction of apoptosis in human K562 cells assessed as living cells after 72 hrs by annexin V-FITC/propidium iodide staining based flow cytometry (reference value: 84.31%); format: functional; procedure, shortened: as §1
K562 [17] = assay: Induction of cell cycle arrest in human K562 cells assessed as accumulation at S phase after 72 hrs by propidium iodide staining-based flow cytometry (reference value: 35.73%); format: functional; procedure, shortened: as §2
K562 [18] = assay: Induction of cell cycle arrest in human K562 cells assessed as accumulation at G2/M phase after 72 hrs by propidium iodide staining-based flow cytometry (reference value: 15.31%); format: functional; procedure, shortened: as §2
K562 [19] = assay: Induction of specific apoptosis in human K562 cells after 24 hrs by annexin V-FITC/propidium iodide staining based flow cytometry; format: functional; set-up: concentration or dose not given beside the values; procedure, shortened: as §1
K562 [20] = assay: Induction of cell cycle arrest in human K562 cells assessed as accumulation at G0/G1 phase after 24 hrs by propidium iodide staining-based flow cytometry (reference value: 36.28%); format: functional; procedure, shortened: as §2
K562 [21] = assay: Induction of apoptosis in human K562 cells assessed as early apoptotic cells after 72 hrs by annexin V-FITC/propidium iodide staining based flow cytometry (reference value: 3.22%); format: functional; procedure, shortened: as §1
K562 [22] = assay: Induction of apoptosis in human K562 cells assessed as cleaved PARP level after 24 hrs by Western blotting method (reference value: 36.17%); format: functional
[23] = Antiproliferative activity against human HL60 cells after 72 hrs by MTT assay; format: functional, cell-based, HL-60; conditions: Homo sapiens, HL-60, 72 h; procedure, shortened: as §3
K562 [24] = assay: Induction of specific necrosis in human K562 cells after 72 hrs by annexin V-FITC/propidium iodide staining based flow cytometry; format: functional; set-up: concentration or dose not given beside the values; procedure, shortened: as §1
K562 [25] = assay: Induction of apoptosis in human K562 cells assessed as cleaved PARP level after 72 hrs by Western blotting method (reference value: 18.36%); format: functional
K562 [26] = assay: Induction of apoptosis in human K562 cells assessed as Bax protein level after 24 hrs by Western blotting method (reference value: 16.13%); format: functional
Jurkat = assay: Antiproliferative activity against human Jurkat cells after 72 hrs by MTT assay; format: functional, cell-based; procedure, shortened: as §3
K562 [27] = assay: Induction of apoptosis in human K562 cells assessed as Bcl2 protein level after 72 hrs by Western blotting method (reference value: 7.90%); format: functional
K562 [28] = assay: Induction of apoptosis in human K562 cells assessed as early apoptotic cells after 24 hrs by annexin V-FITC/propidium iodide staining based flow cytometry (reference value: 8.09%); format: functional; procedure, shortened: as §1
K562 [29] = assay: Induction of apoptosis in human K562 cells assessed as late apoptotic cells after 72 hrs by annexin V-FITC/propidium iodide staining based flow cytometry (reference value: 5.24%); format: functional; procedure, shortened: as §1
K562 [30] = assay: Antiproliferative activity against human K562 cells after 72 hrs by MTT assay; format: functional, cell-based; conditions: Homo sapiens, K562, 72 h; procedure, shortened: as §3

Row | IC50 (MCF7) | SMILES | Activity (K562 [1]) | Activity (K562 [2]) | Activity (K562 [3]) | Activity (K562 [4]) | Activity (K562 [5]) | Activity (K562 [6]) | Activity (K562 [7]) | Activity (K562 [8]) | Activity (K562 [9]) | Activity (K562 [10]) | Activity (K562 [11]) | Activity (K562 [12]) | Activity (K562 [13]) | Activity (K562 [14]) | Activity (K562 [15]) | Activity (K562 [16]) | Activity (K562 [17]) | Activity (K562 [18]) | Activity (K562 [19]) | other results
1 | 3.92 µM | CC(=O)N[C@@H]1[C@H](O)[C@@H](CO)O[C@H]1c1nc(C(N)=O)cs1 | 43.6% | 98.81% | 90.45% | 11.17% | 25.03% | 8.21% | 12.48% | 3.71% | 5.88% | 7.39% | 45.03% | 75.11% | 93.75% | 63.4% | 48.09% | 7.05% | 31.42% | 9.32% | 12.6% | IC50 (HT-29): > 100 µM; IC50 (HeLa): > 100 µM; IC50 (Raji): 14.7 µM; IC50 (MRC5): 5.26 µM; Activity (K562 [20]): 43.07%; Activity (K562 [21]): 5.93%; Activity (K562 [22]): 95.59%; IC50 [23]: > 100 µM; Activity (K562 [24]): 24.55%; Activity (K562 [25]): 33.66%; Activity (K562 [26]): 18.43%; IC50 (Jurkat): > 100 µM; Activity (K562 [27]): 37.09%; Activity (K562 [28]): 5.03%; Activity (K562 [29]): 62.01%; IC50 (K562 [30]): > 100 µM
2 | 9.54 µM | COc1cccc(C(=O)N[C@@H]2[C@H](O)[C@@H](CO)O[C@H]2c2nc(C(N)=O)cs2)c1 | 37.07% | 89.53% | 104.69% | 10.84% | 10.82% | 9.41% | 8.67% | 4.44% | 3.68% | 5.19% | 46.71% | 77.99% | 82.68% | 47.76% | 43.13% | 2.76% | 34% | 12.04% | 11.88% | IC50 (HT-29): > 100 µM; IC50 (HeLa): > 100 µM; IC50 (Raji): 6.29 µM; IC50 (MRC5): > 100 µM; Activity (K562 [20]): 39.45%; Activity (K562 [21]): 16.45%; Activity (K562 [22]): 111.75%; IC50 [23]: 2.69 µM; Activity (K562 [24]): 10.33%; Activity (K562 [25]): 37.39%; Activity (K562 [26]): 4.66%; IC50 (Jurkat): 23.6 µM; Activity (K562 [27]): 26.7%; Activity (K562 [28]): 8.16%; Activity (K562 [29]): 69.98%; IC50 (K562 [30]): > 100 µM
3 | 1.78 µM | NC(=O)c1csc([C@@H]2O[C@H](CO)[C@@H](O)[C@H]2O)n1 [TIAZOFURIN] | 13.71% | 111.01% | 47.68% | 24.99% | 13.76% | 7.55% | 11.58% | 2.22% | 3.76% | 5.27% | 53.16% | 79.36% | 15.38% | 16.16% | 35.66% | 41.24% | 33.62% | 5.74% | -0.34% | Activity (K562 [20]): 37.08%; Activity (K562 [21]): 29.42%; Activity (K562 [22]): 57.93%; IC50 [23]: 0.19 µM; Activity (K562 [24]): 10.71%; Activity (K562 [25]): 44.51%; Activity (K562 [26]): 37.25%; Activity (K562 [27]): 27.2%; Activity (K562 [28]): 3.79%; Activity (K562 [29]): 15.58%; IC50 (K562 [30]): 1.89 µM
